Test results: ChEMBL document CHEMBL1782047, “Retinoid receptor subtype-selective modulators through synthetic modifications of RARgamma agonists” (Bioorg Med Chem, 2009)
pIC50: −log10 of the molar value. Activity calls are given as the source filed them. The rule behind the calls is not given here.

Columns and labels:
Type in all cases: cell-based
[1] = target: T1, Retinoic acid receptor alpha (Mus musculus) (UniProt P11416); assay: Agonist activity at yeast GAL4 fused mouse RARalpha ligand binding domain expressed in HeLa cells assessed as receptor transactivation by luciferase reporter gene assay
T1 sequence (whole entry): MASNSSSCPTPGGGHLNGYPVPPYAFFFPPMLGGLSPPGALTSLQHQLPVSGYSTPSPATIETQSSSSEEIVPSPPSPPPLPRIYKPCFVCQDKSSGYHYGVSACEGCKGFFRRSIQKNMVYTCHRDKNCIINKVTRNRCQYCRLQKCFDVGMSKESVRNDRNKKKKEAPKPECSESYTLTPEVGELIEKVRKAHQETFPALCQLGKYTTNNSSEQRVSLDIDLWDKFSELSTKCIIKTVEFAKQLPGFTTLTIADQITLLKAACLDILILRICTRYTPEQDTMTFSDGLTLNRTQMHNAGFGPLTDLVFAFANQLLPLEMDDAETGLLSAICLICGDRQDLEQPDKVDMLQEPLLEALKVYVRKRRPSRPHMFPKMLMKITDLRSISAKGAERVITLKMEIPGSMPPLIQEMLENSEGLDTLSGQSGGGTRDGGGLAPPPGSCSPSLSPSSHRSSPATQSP
How it was run: (§1)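 Stably transfected HeLa lines carrying a (17m)5-βG-Luc-Neo reporter and the matching Gal4-mRAR fusion were seeded at 160,000 cells/well. After 12 h, cells were given ligand across a dose range in phenol-red-free DMEM with 5% charcoal-treated FCS and held 12 h at 37 °C, 5% CO2. Lysates were read for luciferase with luciferin, ATP and coenzyme A. Fold induction is compound RLU over vehicle-control RLU.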

[2] = target: T2, Retinoic acid receptor gamma (Mus musculus) (UniProt P18911); assay: Agonist activity at yeast GAL4 fused mouse RARgamma ligand binding domain expressed in HeLa cells assessed as receptor transactivation by luciferase reporter gene assay; how it was run: as §1
T2 sequence (whole entry): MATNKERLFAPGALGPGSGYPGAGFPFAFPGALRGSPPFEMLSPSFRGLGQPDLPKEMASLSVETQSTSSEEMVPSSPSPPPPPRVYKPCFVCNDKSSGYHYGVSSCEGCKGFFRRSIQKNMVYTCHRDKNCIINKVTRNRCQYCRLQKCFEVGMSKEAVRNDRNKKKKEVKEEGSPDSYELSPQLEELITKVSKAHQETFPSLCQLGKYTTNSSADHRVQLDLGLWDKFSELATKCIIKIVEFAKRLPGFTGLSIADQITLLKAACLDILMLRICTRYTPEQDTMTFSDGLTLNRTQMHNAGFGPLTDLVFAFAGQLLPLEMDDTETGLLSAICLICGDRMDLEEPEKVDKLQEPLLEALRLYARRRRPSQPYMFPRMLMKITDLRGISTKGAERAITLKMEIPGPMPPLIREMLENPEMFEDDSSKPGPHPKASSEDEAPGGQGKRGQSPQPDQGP

[3] = target: T3, Retinoic acid receptor RXR-beta (Homo sapiens) (UniProt P28702); assay: Antagonist activity at yeast GAL4 fused human RXRbeta ligand binding domain expressed in HeLa cells assessed as inhibition of receptor transactivation by luciferase reporter gene assay
T3 sequence (whole entry): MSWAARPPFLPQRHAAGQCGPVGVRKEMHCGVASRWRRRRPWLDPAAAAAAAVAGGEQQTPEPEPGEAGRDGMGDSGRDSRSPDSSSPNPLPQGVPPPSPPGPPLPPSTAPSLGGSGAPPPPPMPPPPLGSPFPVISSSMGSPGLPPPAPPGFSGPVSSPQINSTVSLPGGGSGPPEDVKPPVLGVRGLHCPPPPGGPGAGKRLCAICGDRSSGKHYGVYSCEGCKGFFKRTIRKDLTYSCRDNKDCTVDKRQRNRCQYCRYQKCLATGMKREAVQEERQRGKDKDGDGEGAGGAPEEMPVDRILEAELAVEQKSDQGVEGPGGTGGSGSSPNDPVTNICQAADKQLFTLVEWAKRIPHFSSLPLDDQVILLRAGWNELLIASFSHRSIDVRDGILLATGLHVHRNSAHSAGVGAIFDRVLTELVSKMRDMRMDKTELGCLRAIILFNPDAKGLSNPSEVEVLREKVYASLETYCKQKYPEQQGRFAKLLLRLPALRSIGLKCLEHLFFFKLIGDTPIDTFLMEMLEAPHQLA

[4] = target: T4, Retinoic acid receptor beta (Mus musculus) (UniProt P22605); assay: (§2) Antagonist activity at yeast GAL4 fused mouse RARbeta ligand binding domain expressed in HeLa cells assessed as inhibition of TTNPB-induced receptor transactivation by luciferase reporter gene assay
T4 sequence (whole entry): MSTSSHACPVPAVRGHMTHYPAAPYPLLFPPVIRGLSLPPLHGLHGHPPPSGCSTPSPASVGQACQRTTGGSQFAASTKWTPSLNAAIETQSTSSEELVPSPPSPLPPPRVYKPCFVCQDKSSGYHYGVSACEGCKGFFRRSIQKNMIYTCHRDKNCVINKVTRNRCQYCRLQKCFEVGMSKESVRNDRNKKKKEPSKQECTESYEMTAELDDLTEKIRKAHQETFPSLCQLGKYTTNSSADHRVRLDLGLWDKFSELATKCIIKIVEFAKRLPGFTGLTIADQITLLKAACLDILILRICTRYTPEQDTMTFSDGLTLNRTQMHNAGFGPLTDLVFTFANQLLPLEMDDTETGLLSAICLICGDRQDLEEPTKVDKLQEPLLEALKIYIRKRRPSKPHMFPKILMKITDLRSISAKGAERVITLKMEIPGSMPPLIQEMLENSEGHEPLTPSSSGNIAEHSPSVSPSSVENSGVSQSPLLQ
How it was run: (§3)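 The Gal4-mRAR fusion HeLa reporter lines [(17m)5-βG-Luc-Neo] were seeded at 160,000 cells/well. After 12 h, cells got 10 nM TTNPB plus rising test-compound concentrations in phenol-red-free DMEM with 5% charcoal-treated FCS for 12 h at 37 °C, 5% CO2. Luciferase in lysates was read luminometrically. Antagonism is the loss of activity relative to TTNPB alone.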

[5] = target: T2, Retinoic acid receptor gamma (Mus musculus); assay: (§4) Antagonist activity at yeast GAL4 fused mouse RARgamma ligand binding domain expressed in HeLa cells assessed as inhibition of TTNPB-induced receptor transactivation by luciferase reporter gene assay; how it was run: as §3
[6] = target: T3, Retinoic acid receptor RXR-beta (Homo sapiens); assay: Agonist activity at yeast GAL4 fused human RXRbeta ligand binding domain expressed in HeLa cells assessed as receptor transactivation by luciferase reporter gene assay
[7] = target: T1, Retinoic acid receptor alpha (Mus musculus); assay: (§5) Antagonist activity at yeast GAL4 fused mouse RARalpha ligand binding domain expressed in HeLa cells assessed as inhibition of TTNPB-induced receptor transactivation by luciferase reporter gene assay; how it was run: as §3
[8] = target: T5, Retinoic acid receptor gamma (Mus musculus, UniProt P18911); assay: as §4; how it was run: as §3
T5 sequence (P18911 whole entry): T2 sequence (whole entry)

[9] = target: T6, Retinoic acid receptor beta (Mus musculus, UniProt P22605); assay: as §2; how it was run: as §3
T6 sequence (P22605 whole entry): T4 sequence (whole entry)

[10] = target: T7, Retinoic acid receptor alpha (Mus musculus, UniProt P11416); assay: as §5; how it was run: as §3
T7 sequence (P11416 whole entry): T1 sequence (whole entry)

| Compound | Activity [1] | Activity [2] | inhibition [4] | inhibition [5] | Activity [6] | inhibition [7] | further results |
| --- | --- | --- | --- | --- | --- | --- | --- |
| CC1(C)CC=C(c2ccccc2)c2ccc(C3=NOC(c4ccc(C(=O)O)cc4)C3)cc21 (racemic) | – | – | – | – | – | – | pIC50 [8]: < 5.00 |
| CC1(C)CC=C(C#Cc2ccccc2)c2ccc(C3=NOC(c4ccc(C(=O)O)cc4)C3)cc21 (racemic) | – | – | – | – | – | – | pIC50 [8]: 5.52 |
| CC1(C)CC=C(C#Cc2ccccc2)c2ccc(C(=O)/C=C/c3ccc(C(=O)O)cc3)cc21 | Active | Active | – | – | inactive | – | inhibition [3]: Active |
| Cc1ccc(C2=CCC(C)(C)c3cc(C4=NOC(c5ccc(C(=O)O)cc5)C4)ccc32)cc1 (racemic) | – | – | – | inactive | – | – | – |
| Cc1ccc(C2=CCC(C)(C)c3cc(C(O)/C=C/c4ccc(C(=O)O)cc4)ccc32)cc1 (racemic) | – | inactive | – | – | – | – | pIC50 [9]: 5.70; pIC50 [10]: 6.40 |
| Cc1ccc(C2=CCC(C)(C)c3cc(C(=O)/C=C/c4ccc(C(=O)O)cc4)ccc32)cc1 | – | – | – | – | – | – | pIC50 [9]: 6.40; pIC50 [10]: > 6.52 |

The next lines start with results.

| Activity [1] | Activity [2] | inhibition [4] | inhibition [5] | Activity [6] | inhibition [7] | Compound | further results |
| --- | --- | --- | --- | --- | --- | --- | --- |
| Active | Active | – | – | – | – | CC1(C)CC=C(c2ccccc2)c2ccc(C(=O)/C=C/c3ccc(C(=O)O)cc3)cc21 | inhibition [3]: Active |
| – | – | Active | Active | Active | Active | CC1(C)CC=C(c2ccccc2)c2ccc(C(=O)C(=O)Nc3ccc(C(=O)O)cc3F)cc21 | – |
| – | – | Active | Active | Active | Active | Cc1ccc(C2=CCC(C)(C)c3cc(C(=O)C(=O)Nc4ccc(C(=O)O)cc4F)ccc32)cc1 | – |
| inactive | inactive | – | – | – | – | CC1(C)CC=C(C#Cc2ccccc2)c2ccc(C(O)C(=O)Nc3ccc(C(=O)O)cc3F)cc21 (racemic) | – |
| – | – | Active | Active | Active | Active | CC1(C)CC=C(C#Cc2ccccc2)c2ccc(C(=O)C(=O)Nc3ccc(C(=O)O)cc3F)cc21 | – |
| inactive | inactive | inactive | inactive | inactive | inactive | Cc1ccc(C2=CCC(C)(C)c3cc(C(O)C(=O)Nc4ccc(C(=O)O)cc4F)ccc32)cc1 (racemic) | – |
| Active | Active | Active | Active | inactive | Active | CC1(C)CC=C(c2ccccc2)c2ccc(C(O)C(=O)Nc3ccc(C(=O)O)cc3F)cc21 (racemic) | – |
